Source: PubChem BioAssay (several laboratories)
Shown are actives, neighbours in structure and some others; about 8.9% of the full set was active somewhere.
b-catenin transl: modulators of beta-catenin nuclear translocation, primary screen, imaging, HeLa cells, immunofluorescence, high-content; nuclear translocation activity, % at 5 µM; 190,000 tested, 0.3% active; AID 1665, 2009;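 active means nuclear translocation activity above 50% at 5 µM, with a well cell count of 50 or more; inconclusive means wells under 50 cells across six images, flagged as toxic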;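 further: per-cell ratio of nuclear to cytoplasmic median beta-catenin stain intensity; plate controls were DMSO negative control for no effect and GSK-3 inhibitor IX positive control for full effect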
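Test system: human HeLa cell line; Doses: 5 µM primary, 0.02–20 µM confirmation; Incubation: 24 h compound exposure, 37°C; Detection: beta-catenin immunofluorescence imaging with DAPI; Read-out: beta-catenin nuclear/cytoplasmic ratio, % activation.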
Dynein cargo inh: inhibitors of GR-EGFP nuclear translocation, primary screen, dynein cargo transport inhibitor project, imaging, high-content, 3617.4 mouse cells; test concentration mostly 20 µM; stimulated with dexamethasone, 1 µM; hits give low values; z-score, hits read low; 220,000 tested, 0.47% active; AID 1381, 2008;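 active means plate z-score of nuclear minus cytoplasmic receptor signal below a set negative limit, without overly bright fluorescence or cell loss, cut at about -3.5 in these data, passing the limit was not always enough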;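 further: z-score of nuclear minus cytoplasmic ring GR-EGFP intensity difference per well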
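Also added: dexamethasone, 1.0 µM final. Medium: tet-free, stripped-serum medium. Detection: fixed, Hoechst-stained cells imaged at 10x for EGFP. Read-out: nuclear-to-cytoplasmic GR-EGFP distribution per well. Times: induction 48 h, compound 1 h, agonist 30 min.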
MT stabilize HCS: microtubule stabilizers in HeLa cells, primary screen, imaging, high-content imaging | % tubulin-high responders, % at 10 µM | AID 2205, 2009 | 200,000 tested, 0.83% active | HeLa tubulin immunostaining HCS, 24 h; share of cells brighter than vehicle mean+2SD;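 active means plate Z-score above 3 for both tubulin-high and condensed-nucleus cell shares, with cell loss under 80%, at 10 µM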;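 further: anti alpha tubulin signal scored within the nucleus-defined area of each cell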
L major viab: Leishmania major promastigote growth inhibition, primary screen. Leishmania major promastigotes, resazurin fluorescence viability. inhibition, % at 10 µM. 200,000 tested, 9% active; in the data active means inhibition above about 50%;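 further: promastigotes grown with compound for 44 hours at 28 °C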
HSV augment: enhancers of HSV replication in host cells, fold increase, host cell viability. HSV replication augmentation in cells. maximum fold increase. 220,000 tested, 0.005% active; in the data active means maximum fold increase above about 1.5; inconclusive means no clear call, values can overlap the other calls; tested in PC3 cells
Active calls of the source: *.

How did O=C(O)/C=C/c1cccc(OCc2ccccc2)c1 do in these assays?
b-catenin transl: 1; Dynein cargo inh: -0.21; MT stabilize HCS: 2; L major viab: 2; HSV augment: inactive

Results for CCCc1nc(NCc2ccncc2)c2nnn(Cc3ccccc3F)c2n1 ?
Dynein cargo inh: 1.7; MT stabilize HCS: 3; L major viab: 57*; HSV augment: inactive

How did COCCNCCCCOc1c(Cl)cc(C)cc1Br do in these assays?
b-catenin transl: 0; Dynein cargo inh: -0.22; MT stabilize HCS: 2; L major viab: 98*; HSV augment: inactive

Results for COc1cc(NC(=S)NC(=O)c2ccccc2F)ccc1NC(=O)c1ccco1 ?
b-catenin transl: 0; Dynein cargo inh: 1.2; MT stabilize HCS: 15*; L major viab: -5; HSV augment: inactive

Results for COc1ccc2c(c1)C(c1ccc(C)o1)=NNC(c1cccnc1)=N2 ?
b-catenin transl: -3; Dynein cargo inh: 0.2; MT stabilize HCS: 1; L major viab: 11; HSV augment: inactive

Results for O=c1c2nccnc2[nH]c(=S)n1Cc1ccccc1 ?
b-catenin transl: -1; Dynein cargo inh: -0.34; MT stabilize HCS: 2; L major viab: -4; HSV augment: inactive

What do the screens show for `Cc1nc2c3ccccc3nc(SCC(=O)c3ccc(Cl)cc3)n2n1`?
b-catenin transl: -2; Dynein cargo inh: 1.3; MT stabilize HCS: 4; L major viab: -1; HSV augment: inactive

What do the screens show for `Cc1nn(Cc2ccccc2Cl)c2sc(C(=O)NC(C)(C)C)cc12`?
b-catenin transl: -3; Dynein cargo inh: 0.14; MT stabilize HCS: 3; L major viab: 38; HSV augment: inactive

What do the screens show for `CCCC(=O)Nc1ccc(Cl)c(NC(=O)C(C)(C)C)c1`?
b-catenin transl: -9; Dynein cargo inh: -0.52; MT stabilize HCS: 2; L major viab: 0; HSV augment: inactive

How did Cc1cc([N+](=O)[O-])nn1CCCC(=O)Nc1cc(Oc2ccccc2)cc([N+](=O)[O-])c1 do in these assays?
b-catenin transl: -1; Dynein cargo inh: -0.38; MT stabilize HCS: 4; L major viab: -3; HSV augment: inactive

Results for CCOC(=O)/C(=C\c1ccccc1)C(=O)c1cc(C(C)=O)c(Nc2ccccc2)s1 ?
Dynein cargo inh: -0.35; MT stabilize HCS: 7; L major viab: 100*; HSV augment: inactive

What do the screens show for `CCOc1ccc(S(=O)(=O)NCc2ccc(C)cc2)c2cccnc12`?
b-catenin transl: 1; Dynein cargo inh: -0.26; MT stabilize HCS: 3; L major viab: 98*; HSV augment: inactive

Results for COc1ccc(C(CCNCc2ccccc2)c2ccc(F)cc2)cc1 (centres undefined) ?
b-catenin transl: 1; Dynein cargo inh: -0.98; MT stabilize HCS: 3; L major viab: 99*; HSV augment: inactive

Results for COc1ccc(NC(=O)/C(C#N)=C/c2ccc3c(c2)n(C)c(=O)n3C)cc1 ?
Dynein cargo inh: -0.46; MT stabilize HCS: 3; L major viab: 57*; HSV augment: inactive

Results for CCCNC(=O)COC(=O)c1ccccc1C(=O)N(C)C1CCCCC1 ?
b-catenin transl: -2; Dynein cargo inh: 0.13; MT stabilize HCS: 2; L major viab: 1; HSV augment: inactive

What do the screens show for `Cc1ccc(Cn2c(O)c(N=NC(=S)Nc3ccccc3F)c3ccccc32)cc1`?
b-catenin transl: 0; Dynein cargo inh: -0.45; MT stabilize HCS: 5; L major viab: 97*; HSV augment: inactive

Results for CCc1ccc(NC2=CC(=O)CC(c3ccco3)C2)cc1 (centres undefined) ?
b-catenin transl: -7; Dynein cargo inh: -1.2; MT stabilize HCS: 4; L major viab: 63*; HSV augment: inactive

Results for COc1cc(/C=N/NC(=O)C(=O)/C=C2\NC3(CCCC3)Cc3ccccc32)ccc1O ?
b-catenin transl: 0; Dynein cargo inh: -0.92; MT stabilize HCS: 4; L major viab: 12; HSV augment: inactive

Results for COc1cccc(C(=O)N2CCN(CCCc3ccccc3)CC2)c1OC ?
b-catenin transl: 1; Dynein cargo inh: 0.93; MT stabilize HCS: 9; L major viab: 93*

How did O=C(c1ccc(CN2CCOCC2)cc1)N1CCN(Cc2ccccc2)CC1 do in these assays?
b-catenin transl: 2; Dynein cargo inh: -0.11; MT stabilize HCS: 2; L major viab: 76*; HSV augment: inactive

Results for Cc1ccc(C)c(NC(=O)c2ccccc2Sc2ccc([N+](=O)[O-])cc2Cl)c1 ?
b-catenin transl: -1; Dynein cargo inh: 0.24; MT stabilize HCS: 3; L major viab: 96*; HSV augment: inactive

Results for Cc1ccc(/C=N\NC(=O)C2CN(S(=O)(=O)c3ccccc3)CCN2S(=O)(=O)c2ccccc2)cc1 (centres undefined) ?
b-catenin transl: -2; Dynein cargo inh: -0.69; MT stabilize HCS: 3; L major viab: 28; HSV augment: inactive

Results for O=C(NC1CCCCC1)c1sc(N2CCOCC2)nc1-c1ccccc1 ?
Dynein cargo inh: 0.45; MT stabilize HCS: 1; L major viab: 88*; HSV augment: inactive

How did COCCn1c(SCC(=O)N(C(C)C)C(C)C)nnc1-c1cc2ccccc2cc1O do in these assays?
b-catenin transl: -1; Dynein cargo inh: 1.2; MT stabilize HCS: 4; L major viab: 16; HSV augment: inactive

What do the screens show for `COC(=O)c1ccccc1NC(=O)CNc1cc(Cl)ccc1N1CCOCC1`?
b-catenin transl: -1; Dynein cargo inh: 1.5; MT stabilize HCS: 5; L major viab: 80*; HSV augment: inactive

Results for CCn1c2ccccc2c2nnc(SCC(=O)NC3CCS(=O)(=O)C3)nc21 (centres undefined) ?
b-catenin transl: -1; Dynein cargo inh: -0.0014; MT stabilize HCS: 3; L major viab: 1; HSV augment: inactive

Results for O=C(NCCCn1ccnc1)c1ccc(N2CCCCCC2)c([N+](=O)[O-])c1 ?
b-catenin transl: -3; Dynein cargo inh: -0.56; MT stabilize HCS: 1; L major viab: 90*; HSV augment: inactive

Results for Cc1ccc(CNC(=O)COC(=O)[C@@H]2CC(O)CN2S(=O)(=O)c2ccc3c(c2)OCCO3)cc1 (some centres undefined) ?
b-catenin transl: -4; Dynein cargo inh: -0.21; MT stabilize HCS: 4; L major viab: -2; HSV augment: inactive

How did CCCN1CCC(=NNc2ccc(C(=O)O)cc2)CC1 do in these assays?
b-catenin transl: 5; Dynein cargo inh: -0.23; MT stabilize HCS: 6; L major viab: 90*; HSV augment: inactive

Results for COCCN(CCOC)S(=O)(=O)c1ccc(C(=O)Nc2nnc(C)o2)cc1 ?
Dynein cargo inh: -0.39; MT stabilize HCS: 3; L major viab: -5; HSV augment: inactive

How did COC(=O)C1CCN(C2=C(NS(=O)(=O)c3ccc(Cl)cc3)C(=O)c3ccccc3C2=O)CC1 do in these assays?
b-catenin transl: 1; Dynein cargo inh: -0.29; HSV augment: inactive

Results for CC(C)CCNC1=CC(=O)CC(c2ccccc2)C1 (centres undefined) ?
Dynein cargo inh: 0.7; MT stabilize HCS: 13*; L major viab: 40; HSV augment: inactive
